From ChEMBL document CHEMBL4177662, “Phosphamide-containing diphenylpyrimidine analogues (PA-DPPYs) as potent focal adhesion kinase (FAK) inhibitors with enhanced activity against pancreatic cancer cell lines” (Bioorg Med Chem, 2017)

Legend:
Focal adhesion kinase 1 = Focal adhesion kinase 1 (Homo sapiens, UniProt Q05397); assay: Inhibition of recombinant human N-terminal His-tagged FAK cytoplasmic domain (393 to 698 residues) expressed in baculovirus infected sf9 cells assessed as reduction in autophosphorylation after 60 mins by ADP-Glo kinase assay
In short: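 ADP-Glo luminescence assay. The kinase reaction ran in 1× kinase buffer with compound at 1 to 200 nM, for 60 min at room temperature. ADP-Glo reagent was then added to stop the reaction and deplete leftover ATP (40 min, room temperature). Detection reagent converted ADP to ATP for luciferase read-out (30 min). IC50 from curve fitting, mean ± SE of three independent experiments.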

ASPC1 = assay: Antiproliferative activity against human Aspc-1 cells after 72 hrs by MTT assay; type: functional, cell-based; conditions: ASPC1, 72 h
In short: (§1)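 Cells grown in DMEM with 10% FBS and 1% penicillin-streptomycin at 37 °C, 5% CO2. Seeded at 4,000 to 5,000 cells/well, cultured one day, then exposed to compounds for 72 h at 1.25 to 40 μmol/L, five replicates per concentration. MTT absorbance read at 570 nm. IC50 from five-point dose-response curves; mean of at least three separate experiments.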

BXPC-3 = assay: Antiproliferative activity against human BxPC3 cells after 72 hrs by MTT assay; type: functional, cell-based; conditions: BXPC-3, 72 h; in short: as §1
PANC-1 = assay: Antiproliferative activity against human PANC1 cells after 72 hrs by MTT assay; type: functional, cell-based; conditions: PANC-1, 72 h; in short: as §1
[1] = Antiproliferative activity against human HPDE6c7 cells after 72 hrs by MTT assay; type: cell-based; conditions: HPDE6c7, 72 h; in short: as §1

Sequence of Focal adhesion kinase 1 (Q05397 whole entry, the tested form may be a part): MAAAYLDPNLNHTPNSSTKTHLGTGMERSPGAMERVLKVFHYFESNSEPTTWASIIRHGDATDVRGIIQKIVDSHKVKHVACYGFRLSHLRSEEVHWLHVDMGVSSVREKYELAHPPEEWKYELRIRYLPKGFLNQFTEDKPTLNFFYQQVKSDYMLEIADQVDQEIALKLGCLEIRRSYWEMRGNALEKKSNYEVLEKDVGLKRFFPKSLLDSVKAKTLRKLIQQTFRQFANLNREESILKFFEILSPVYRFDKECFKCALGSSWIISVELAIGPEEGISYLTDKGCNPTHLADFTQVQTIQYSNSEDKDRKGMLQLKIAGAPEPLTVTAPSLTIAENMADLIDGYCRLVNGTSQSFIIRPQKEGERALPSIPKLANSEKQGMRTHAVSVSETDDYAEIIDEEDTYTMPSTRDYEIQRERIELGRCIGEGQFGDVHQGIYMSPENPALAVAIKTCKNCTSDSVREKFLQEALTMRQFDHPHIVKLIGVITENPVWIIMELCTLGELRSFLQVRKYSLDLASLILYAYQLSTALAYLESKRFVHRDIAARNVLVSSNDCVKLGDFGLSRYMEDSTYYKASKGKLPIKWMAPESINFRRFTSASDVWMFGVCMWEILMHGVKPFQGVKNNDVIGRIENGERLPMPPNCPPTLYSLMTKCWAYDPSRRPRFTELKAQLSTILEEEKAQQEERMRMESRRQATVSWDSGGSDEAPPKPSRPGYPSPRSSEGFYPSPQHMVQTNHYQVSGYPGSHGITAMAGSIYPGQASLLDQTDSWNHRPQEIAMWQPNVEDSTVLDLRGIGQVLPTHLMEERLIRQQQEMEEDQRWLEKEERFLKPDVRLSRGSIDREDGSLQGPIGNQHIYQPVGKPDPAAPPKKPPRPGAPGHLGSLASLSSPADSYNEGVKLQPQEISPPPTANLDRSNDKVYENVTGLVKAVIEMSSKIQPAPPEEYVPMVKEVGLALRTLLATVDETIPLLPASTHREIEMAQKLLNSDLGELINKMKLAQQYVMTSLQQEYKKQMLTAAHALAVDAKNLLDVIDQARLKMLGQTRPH

Structure (SMILES)	IC50 (Focal adhesion kinase 1)	IC50 (ASPC1)	IC50 (BXPC-3)	IC50 (PANC-1)	IC50 [1]
CCOP(=O)(Cc1ccc(Nc2ncc([N+](=O)[O-])c(Nc3ccccc3C(=O)NC)n2)cc1)N1CCOCC1 (configuration not stated)	5.69 nM	6.42 µM	1020 nM	> 40 µM	8.11 µM
CNC(=O)c1ccccc1Nc1nc(Nc2ccc(N3CCOCC3)cc2OC)ncc1Cl				> 20 µM	11.4 µM
CCOP(=O)(Cc1ccc(Nc2ncc([N+](=O)[O-])c(Nc3ccccc3C(=O)NC)n2)cc1)OCC	5.01 nM	15.2 µM	820 nM	19.2 µM	4.6 µM
CCOP(=O)(Cc1ccc(Nc2ncc(Cl)c(Nc3ccccc3C(=O)NC)n2)cc1)OCC	4.25 nM	3.31 µM	20 nM	14.8 µM	5.44 µM
CCOP(=O)(CCCOc1ccc(Nc2ncc([N+](=O)[O-])c(Nc3ccccc3C(=O)NC)n2)cc1)OCC	6.18 nM	18.3 µM	2040 nM	25.4 µM	1.96 µM
CCOP(=O)(CCCOc1ccc(Nc2ncc(Cl)c(Nc3ccccc3C(=O)NC)n2)cc1)OCC	10.7 nM	4.93 µM	1040 nM	10.9 µM	4.43 µM
